Source: ChEMBL document CHEMBL1772981, “Discovery of 2-arylbenzoxazoles as upregulators of utrophin production for the treatment of Duchenne muscular dystrophy” (J Med Chem, 2011)
In brackets after ≈: the same amount, converted by molar mass.

What was measured:
[1] = species: Mus musculus; test: Activation of UTRN promoter in mouse H2K cells assessed as upregulation of UTRN production after 48 hrs by luciferase reporter linked assay; assay type: functional, cell-based
In short: (§1)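 H2K myoblasts stably carrying a utrophin (UTRN) promoter–luciferase reporter were plated 24 h before dosing and exposed to compound for 48 h. Luciferase was read by luminescence (Steady-Glo). The primary screen was at 10 μM and the secondary at six concentrations for EC50, both in triplicate. Non-EC50 values are % of the reference upregulator's maximum, given with the concentration at maximum.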

[2] = species: Mus musculus; test: Activation of UTRN promoter in mouse H2K cells assessed as upregulation of UTRN production at 10 uM after 72 hrs by RT-PCR analysis; assay type: functional
In short: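 H2K cells were seeded at 25000 per well, left 24 h, then dosed for 72 h in 1% DMSO final. Total RNA was extracted and reverse transcribed. qPCR used an amplicon spanning the UTRN exon 3–4 boundary, with β-actin as the endogenous control, and was quantified by ΔΔCT. Values are % UTRN relative to DMSO control (=100), with P value.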

[3] = Half life in mouse liver microsomes; assay type: ADME, Microsome
[4] = Half life in human liver microsomes; assay type: ADME, Microsome
[5] = Aqueous solubility of the compound by turbidimetry; assay type: physicochemical; conditions: buffer
In short: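 Turbidimetric aqueous solubility, reported as the final test compound concentration.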

[6] = species: Mus musculus; test: Activation of UTRN promoter in mouse H2K cells assessed as upregulation of UTRN production at 10 uM after 48 hrs by luciferase reporter linked assay; assay type: functional; in short: as §1
[7] = species: Mus musculus; test: Activation of UTRN promoter in mouse H2K cells assessed as upregulation of UTRN production at 30 uM after 48 hrs by luciferase reporter linked assay; assay type: functional; in short: as §1
[8] = species: Mus musculus; test: Activation of UTRN promoter in mouse H2K cells assessed as upregulation of UTRN production at 3 uM after 48 hrs by luciferase reporter linked assay; assay type: functional; in short: as §1
[9] = tested on: Mus musculus; test: Tmax in CD1 mouse at 10 mg/kg, ip; assay type: ADME, organism-based; design: dose 10 mg/kg, route intraperitoneal; conditions: in vivo
In short: (§2)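 Male CD1 mice were dosed i.p. at 10 mg/kg in 95% PBS containing 0.1% Tween 20 and 5% DMSO. Plasma was sampled at 5–360 or 5–480 min. AUC is in μg.min/mL. Half-life was not calculated where the log concentration–time plot lacked a linear region of at least three points.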

[10] = tested on: Mus musculus; test: Cmax in CD1 mouse at 10 mg/kg, ip; assay type: ADME, organism-based; design: dose 10 mg/kg, route intraperitoneal; conditions: in vivo; in short: as §2
[11] = tested on: Mus musculus; test: Half life in CD1 mouse at 10 mg/kg, ip; assay type: ADME, organism-based; design: dose 10 mg/kg, route intraperitoneal; conditions: in vivo; in short: as §2
[12] = tested on: Mus musculus; test: AUC in CD1 mouse at 10 mg/kg, ip; assay type: ADME, organism-based, Plasma; design: dose 10 mg/kg, route intraperitoneal; conditions: in vivo; in short: as §2
[13] = Tmax in CD1 mouse at 50 mg/kg, ip; assay type: ADME, organism-based; design: dose 50 mg/kg, route intraperitoneal; conditions: in vivo
In short: (§3)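 Male CD1 mice were given 50 mg/kg i.p. in 95% PBS with 0.1% Tween 20 and 5% DMSO. Plasma was sampled at 0.08, 0.25, 0.5, 1, 2, 4, 8 and 24 h in three animals, and values are the mean in ng/mL.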

[14] = Cmax in CD1 mouse at 50 mg/kg, ip; assay type: ADME, organism-based; design: dose 50 mg/kg, route intraperitoneal; conditions: in vivo; in short: as §3
[15] = AUC in CD1 mouse at 50 mg/kg, ip; assay type: ADME, organism-based; design: dose 50 mg/kg, route intraperitoneal; conditions: plasma; in short: as §3

SMILES | EC50 ([1]; Mus musculus, H2K, 48 h) [µM] | Activity [6] [%] | also measured
CC(C)C(=O)Nc1ccc2nc(-c3ccc(Cl)c(Cl)c3)oc2c1 | 4 |  | Activity [2]: 111.5%
CCS(=O)(=O)c1ccc2oc(-c3ccc(Cl)c(Cl)c3)nc2c1 | 3 |  | Activity [2]: 138.3%; half-life [3]: 1.68 h; half-life [4]: 1.75 h; solubility kinetic [5]: 3 µM (≈ 1.07 µg/mL)
CCS(=O)(=O)c1ccc2oc(-c3cccc(Cl)c3)nc2c1 | > 30 |  | 
CCS(=O)(=O)c1ccc2oc(-c3cccc(Cl)c3Cl)nc2c1 |  | 40 | 
CCS(=O)(=O)c1ccc2oc(-c3ccc(Cl)cn3)nc2c1 | > 30 |  | 
CCS(=O)(=O)c1ccc2oc(-c3cccc(Cl)c3F)nc2c1 | > 10 |  | 
CCS(=O)(=O)c1ccc2oc(-c3ccco3)nc2c1 | > 30 |  | 
CCS(=O)(=O)c1ccc2oc(-c3cccs3)nc2c1 |  |  | Activity [7]: 29%
CCS(=O)(=O)c1ccc2oc(-c3ccc4c(c3)OCO4)nc2c1 | 4.2 |  | 
CCS(=O)(=O)c1ccc2oc(-c3ccc4ccccc4n3)nc2c1 |  |  | Activity [8]: 59%
CCS(=O)(=O)c1ccc2oc(-c3cnc4ccccc4c3)nc2c1 | > 30 |  | 
CCS(=O)(=O)c1ccc2oc(-c3cc4ccccc4cn3)nc2c1 |  | 63 | 
CCS(=O)(=O)c1ccc2oc(-c3ccc4ncccc4c3)nc2c1 | 1.9 |  | 
CCS(=O)(=O)c1ccc2oc(-c3ccc4nccnc4c3)nc2c1 | > 30 |  | 
CCS(=O)(=O)c1ccc2oc(-c3cccc4ccccc34)nc2c1 | > 30 |  | 
CCS(=O)(=O)c1ccc2oc(-c3ccc4sccc4c3)nc2c1 |  | 86 | half-life [4]: 0.983 h
CCS(=O)(=O)c1ccc2oc(-c3ccc4c(c3)CCCC4)nc2c1 |  | 51 | 
CCS(=O)(=O)c1ccc2oc(C3CCc4ccccc4C3)nc2c1 (stereo unspecified) |  | 32 | 
CCS(=O)(=O)c1ccc2oc(-c3ccc4c(c3)CCC4)nc2c1 | 2.3 |  | half-life [4]: 0.333 h
CCS(=O)(=O)c1ccc2oc(-c3ccc4occc4c3)nc2c1 |  | 73 | 
CCS(=O)(=O)c1ccc2oc(-c3ccc4[nH]ccc4c3)nc2c1 |  | 81 | 

SMILES | EC50 ([1]; Mus musculus, H2K, 48 h) [µM] | Activity [6] [%] | also measured
CCS(=O)(=O)c1ccc2oc(-c3ccc(-c4ccccc4)cc3)nc2c1 | > 30 |  | 
CCS(=O)(=O)c1ccc2oc(-c3ccc(Oc4ccccc4)cc3)nc2c1 | > 30 |  | 
CCS(=O)(=O)c1ccc2oc(-c3cccc(Oc4ccccc4)c3)nc2c1 | > 30 |  | 
CCS(=O)(=O)c1ccc2oc(Cc3ccc4ccccc4c3)nc2c1 | > 30 |  | 
CCS(=O)(=O)c1ccc2oc(/C=C/c3ccccc3)nc2c1 |  | 53 | 
CCCc1nc2cc(S(=O)(=O)CC)ccc2o1 |  | 14 | 
CCS(=O)(=O)c1ccc2oc(C3CCCCC3)nc2c1 |  | 25 | 
CCCS(=O)(=O)c1ccc2oc(-c3ccc(Cl)cc3)nc2c1 | > 30 |  | 
CS(=O)(=O)c1ccc2oc(-c3ccc(Cl)cc3)nc2c1 |  | 53 | 
CC(C)S(=O)(=O)c1ccc2oc(-c3ccc(Cl)cc3)nc2c1 | 10.2 |  | 
CC(C)S(=O)(=O)c1ccc2oc(-c3ccc(Cl)c(Cl)c3)nc2c1 |  | 45 | 
NS(=O)(=O)c1ccc2oc(-c3ccc(Cl)cc3)nc2c1 |  |  | Activity [7]: 60%
O=S(=O)(O)c1ccc2oc(-c3ccc(Cl)cc3)nc2c1 | > 30 |  | 
CCN(CC)S(=O)(=O)c1ccc2oc(-c3ccc(Cl)cc3)nc2c1 |  | 28 | 
CCS(=O)(=O)c1ccc2nc(-c3ccc(Cl)cc3)oc2c1 | > 30 |  | 
CCS(=O)(=O)c1ccc2nc(-c3ccc(Cl)c(Cl)c3)oc2c1 | 10.6 |  | 
CS(=O)(=O)c1ccc2oc(-c3ccc4ccccc4c3)nc2c1 |  |  | Activity [8]: 95%; half-life [3]: 0.557 h
CCS(=O)(=O)c1ccc2oc(-c3ccccc3Cl)nc2c1 |  |  | Activity [7]: 62%
CCS(=O)(=O)c1ccc2oc(-c3ccc(Cl)cc3)nc2c1 | 5 |  | half-life [3]: 0.51 h; half-life [4]: 1.15 h; Tmax [9]: 5 min; Cmax [10]: 5650 ng/mL; t1/2 [11]: 2.18 h; AUC [12]: 9650 ng·h/mL; solubility kinetic [5]: 10 µM (≈ 3.22 µg/mL)
CCS(=O)(=O)c1ccc2oc(-c3ccccc3)nc2c1 |  | 69 | solubility kinetic [5]: 100 µM (≈ 28.7 µg/mL)
CCS(=O)(=O)c1ccc2oc(-c3ccc4ccccc4c3)nc2c1 [EZUTROMID] | 1.8 |  | EC50 ([1]; h2k): 0.91 µM; Activity [2]: 143%; half-life [3]: 1.36 h; half-life [4]: 1.75 h; Tmax [13]: 0.25 h; Cmax [14]: 1490 ng/mL; AUC [15]: 7000 ng·h/mL; solubility kinetic [5]: 3 µM (≈ 1.01 µg/mL)
